Screening results: PubChem, several laboratories
Shown are actives, neighbours in structure and some others; about 2.7% of the full set was active somewhere.
MsrA inhibitor – bovine MsrA inhibition | inhibition, % at 15.5 µM | hit rate 0.75% among 360,000 | purified bovine MsrA, absorbance read-out | AID 651718; in the data active means inhibition above about 4.5%;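 further: 0% = vehicle wells with enzyme and 100% = reference inhibitor wells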
Rev-erbA mod – Rev-erb alpha (human) modulation | Rev-erbα–FITC-DNA binding, fluorescence polarization, 90 min | hit rate 0.79% among 370,000 | activity, % at 10 µM | P20393;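 active means activity above about 14%, limit read from the data; passing the limit was not always enough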;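 further: 0% = DMSO wells with 35 nM protein and 100% = DMSO wells with 750 nM protein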
bovine MsrA act – bovine methionine sulfoxide reductase A activation. purified bovine MsrA, absorbance read-out. activation, % at 10.6 µM. hit rate 0.3% among 360,000. AID 602163; in the data active means activation above about 7.5%;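 further: 0% = vehicle and 100% = reference activator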
ARFGAP1 inhibitor – inhibits rat ARF GTPase activating protein 1. hit rate 0.26% among 360,000. Arfgap1-stimulated ARF1 GTP hydrolysis, GDP FP detection. Q62848. AID 651572. inhibition, % at 16.5 µM;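 active means inhibition above a per-plate limit, mean inhibition of low control wells plus 3 SD, cut at about 25% in these data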;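 further: 0% = DMSO wells with enzyme and 100% = wells lacking Arfgap1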
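Material – truncated rat Arfgap1 GAP domain · Buffer or medium – HEPES-based buffer, pH 7.5 · Reagent – human ARF1(Δ1-17)-GTP substrate · Dosing – 16.5 µM single point, 1.26% DMSO · Schedule – GTP hydrolysis reaction 2 h at 25 °C · Technique – GDP detection by fluorescence polarization · Benchmarks – No-Arfgap1 wells (100%) versus DMSO full-reaction wells (0%) · Repeats – single replicate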
HGIII-sPLA2 inh – Inhibits HGIII-sPLA2 liposome hydrolysis, primary screen; QFRET BODIPY PC-A2 liposome hydrolysis, fluorescence; inhibition, % at 12.2 µM; hit rate 0.56% among 370,000;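 active means inhibition above mean plus 3 SD of compounds lying within the high and low control bounds, cut at about 19% in these data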;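 further: 0% = median of test compound wells and 100% = no enzyme DMSO wells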
ASAP1 inh – inhibitors of human ASAP1 ArfGAP activity; Q9ULH1; ASAP1-stimulated ARF1 GTP hydrolysis, GDP FP detection; inhibition, % at 16.5 µM; hit rate 0.19% among 360,000; in the data active means inhibition above about 25%;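 further: 0% = vehicle with enzyme and substrate and 100% = no enzyme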
ARFGAP1 confirm – rat ARFGAP1 inhibition, confirmed. hit rate 30% among 890. AID 651608. shares compounds with ARFGAP1 inhibitor. inhibition, % at 16.5 µM. ARFGAP1-stimulated ARF1 GTP hydrolysis, GDP tracer FP;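 active means average inhibition over triplicates above the hit cutoff set in the earlier primary screen, cut at about 25% in these data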;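 further: 0% = Arfgap1 plus ARF1-GTP with DMSO and 100% = wells lacking Arfgap1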
Target sequence (Q62848 whole entry, looked up): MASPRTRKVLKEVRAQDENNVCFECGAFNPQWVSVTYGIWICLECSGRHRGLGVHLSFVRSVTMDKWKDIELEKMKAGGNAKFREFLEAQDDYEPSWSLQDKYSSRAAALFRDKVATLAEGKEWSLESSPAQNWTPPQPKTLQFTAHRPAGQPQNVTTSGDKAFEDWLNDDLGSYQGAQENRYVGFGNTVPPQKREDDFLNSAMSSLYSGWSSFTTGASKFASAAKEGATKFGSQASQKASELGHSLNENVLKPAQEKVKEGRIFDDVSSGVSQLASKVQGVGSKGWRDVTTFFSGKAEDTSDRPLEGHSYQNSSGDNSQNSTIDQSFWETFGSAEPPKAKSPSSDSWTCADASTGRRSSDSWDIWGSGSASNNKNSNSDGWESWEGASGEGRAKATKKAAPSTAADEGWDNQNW
* = called active by the depositor; x = not tested or not shown.

SMILES	MsrA inhibitor	Rev-erbA mod	bovine MsrA act	ARFGAP1 inhibitor	HGIII-sPLA2 inh	ASAP1 inh	ARFGAP1 confirm
CCC(CC)=NNc1ccc(S(N)(=O)=O)cc1[N+](=O)[O-]	0	3	-1	-1	8	14	x
COc1ccc(C=Nn2c(-c3ccc(F)cc3)n[nH]c2=S)cc1OCc1ccccc1	x	-4	x	x	3	x	x
Cc1ccc2[nH]c3c(=O)n(CC(=O)Nc4ccccc4N4CCN(C)CC4)ncc3c2c1	1	-1	-5	25*	-6	8	48*
CC1(C)Cc2ccccc2-c2nnc(SCC(=O)N3CCc4ccccc43)n21	-1	7	-3	27*	-4	22	24
C=CCN(CC#Cc1ccc(C(F)(F)F)cc1)Cc1ccc(OC)cc1OC	x	6	x	x	12	x	x
Cc1ccc(NC(=O)CSc2nnc(-c3cc(-c4ccc(Cl)cc4)n[nH]3)n2N)cc1	x	5	x	x	11	x	x
OCC(S)CS (centres undefined)	x	10	x	x	x	x	x
CCN(CC)CCOC(=O)c1ccc(N/C=C(/C#N)c2nc(-c3ccc4c(c3)OCO4)cs2)cc1	0	-11	0	32*	-15	8	73*
CC(C)(C)NC(=O)CN1CCN(C(=O)CCl)CC1	-1	-2	-2	25*	3	-1	-1
CCCCc1c(-c2ccccc2OC)ncn1Cc1ccccc1F	0	1	x	-3	-10	-3	x
COc1cc2cc(C(=O)NC(C)c3cccc4ccccc34)c(N)nc2cc1OC (centres undefined)	2	1	-10	25*	3	19	7
COc1ccc(S(=O)(=O)N2CCCCC2)cc1N(C)S(=O)(=O)c1ccccc1	1	6	-1	5	-2	-8	x
CN(C(=O)c1ccc(NC(=O)C2CCN(C(=O)OC(C)(C)C)CC2)cc1)C1CC1	-1	-7	-3	25*	-1	11	1
CCN1C(=O)/C(=C2/Sc3ccc(OC)cc3N2C)SC1=Nc1ccc(OC)cc1	1	-2	-2	-3	1	-13	x
Cc1ccc(/C=N/NC(=O)CSc2nc3ccccc3c(=O)n2-c2ccccc2C)s1	1	-3	-3	19	-5	-2	x
Nc1ccc2nc(-c3cccc(-c4nc5ccc(N)cc5[nH]4)c3)[nH]c2c1	4.6*	-2	-3	60*	4	8	106*
Cc1c(C=O)c(Cl)n(C)c(=O)c1C#N	1	-1	-2	28*	-3	20	5
COc1ccc2c(c(-c3ccccc3)cn2C)c1-c1ccccc1	x	-5	x	x	10	x	x
COc1ccc(C(=O)Nc2cccc(-c3ccc(N4CCOCC4)nn3)c2)cc1OC	1	0	-3	29*	7	0	14
COc1ccc(-n2cc(COC(=O)NCCc3c[nH]c4ccccc34)nn2)cc1	x	-2	x	x	-81	x	x
CC1OC(Nc2ccc(N=Nc3ccccc3)cc2)C(O)C(O)C1O (centres undefined)	2	6	-4	1	9	6	x
COC(=O)[C@]12C[C@H](CC(=O)N3CCSCC3)C(=O)N(Cc3ccc(Cl)cc3Cl)C1=C[C@H](C(C)(C)C)O[C@@H]2C	x	2	x	x	2	x	x
CC(OC(=O)C1CCN(c2ccc(C(F)(F)F)cn2)CC1)C(=O)Nc1cccc([N+](=O)[O-])c1 (centres undefined)	-1	4	-2	27*	-12	-4	9
COc1cc(NC(=O)COc2ccc([N+](=O)[O-])cc2)ccc1NC(=O)c1ccco1	1	-19	0	58*	13	12	75*
CCOC(=O)CC[C@@H]1CC[C@]2(CCCN(Cc3ccc(Cl)cc3)C2)O1	x	-5	x	x	12	x	x
CCC(=O)c1ccc(N2CCN(C(=O)c3ccc(F)cc3)CC2)c(F)c1	0	-3	-3	6	-4	3	x
CN(c1ccc(OCC(=O)Nc2ccc3[nH]c(=O)[nH]c3c2)cc1)S(=O)(=O)c1ccc(Cl)cc1	0	2	-4	30*	-7	9	-11
COc1ccc(C=C(NC(=O)c2ccccc2)C(=O)O)cc1OC	3	2	-4	6	6	3	x
NC[C@H]1O[C@H](O[C@H]2C(O[C@@H]3O[C@H](CO)[C@@H](O)[C@H]3O)[C@@H](O)[C@H](N)C[C@@H]2N)[C@H](N)[C@@H](O)[C@@H]1O (some centres undefined)	x	-2	x	x	x	x	x
COc1ccccc1C(=O)c1nc2ccccc2n1C	2	-7	-6	25*	0	-9	-6
